The test system of series [1] is Mycobacterium tuberculosis. The series is described as follows: Antitubercular activity against Mycobacterium tuberculosis H37Rv ATCC 27294 after 28 days by two-fold serial dilution method. In kind it is functional. To be noted: H37Rv ATCC 27294, 672 h. In outline:
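Agar dilution on Middlebrook 7H11 with OADC, compound incorporated as two-fold serial dilutions. Inoculum from fresh 7H11/OADC slants, adjusted to 1 mg/mL wet weight in 0.05% Tween 80 saline and diluted 10^-2 to about 10⁷ cfu/mL, then spotted onto the drug-containing agar. Growth read after 28 days. MIC taken as the lowest concentration giving complete inhibition.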

The nature of series [2]: Cytotoxicity against mouse RAW264.7 cells assessed as growth inhibition at 50 uM after 72 hrs by MTT assay. The series is classed as cell-based. To be noted: read-out: GI. The method, boiled down: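 RAW 264.7 cells were exposed to compound for 72 h. Viability was read as cellular conversion of MTT to formazan using a non-radioactive cell proliferation kit. Results were expressed as percentage growth inhibition.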

In series [3] the test system is Mycobacterium tuberculosis. The series is described as follows: Antitubercular activity against Mycobacterium tuberculosis H37Rv ATCC 27294 after 28 days by two-fold serial dilution method in presence of efflux pump inhibitor verapamil. To be noted: H37Rv ATCC 27294, 672 h. The series is classed as functional.
A short description of series [4]: Selectivity index of cytotoxicity against mouse RAW264.7 cells to antitubercular activity against Mycobacterium tuberculosis H37Rv ATCC 27294. The note with it: read-out: Selectivity Index. The series is classed as toxicity, cell-based.

Values after ≈ are worked out from the molar mass of the structure shown.

In turn, `CC(=O)N1CCc2c(sc(NC(=O)C3CCCCC3)c2C(N)=O)C1` gave an MIC in series [1] of 71.4 µM (≈ 25 µg/mL).
As for `CN1CCc2c(sc(NC(=O)C3CCCCC3)c2C(N)=O)C1`, in series [2], the inhibition at 72 h, 50 µM came out at 18.3%. Besides, the MIC stood at 2.58 µM in series [3] and 7.76 µM (≈ 2.49 µg/mL) in series [1].
As for `CC(=O)N1CCc2c(sc(NC(=O)c3cccs3)c2C(N)=O)C1`, the selectivity ratio in series [4] is 13. For the same compound, the MIC in series [3] was 4.57 µM; in series [1], 9.15 µM (≈ 3.2 µg/mL).
As for `CC(=O)Nc1sc2c(c1C(N)=O)CCCCCC2`, the inhibition at 72 h, 50 µM in series [2] is 24.6%. Moreover, the MIC in series [3] came to 9.36 µM; in series [1] it was 18.7 µM (≈ 4.99 µg/mL).
Taken in the same sequence, the figures for `NC(=O)c1c(NC(=O)c2ccccc2)sc2c1CCCCCC2` were 26.6%, 5.06 µM and 15.2 µM (≈ 4.99 µg/mL).
As to `COc1ccccc1C(=O)Nc1sc2c(c1C(N)=O)CCCCCC2`, the inhibition at 72 h, 50 µM in series [2] amounted to 24.8%. Besides, the MIC in series [3] was determined as 6.96 µM; in series [1] it was 13.9 µM (≈ 4.99 µg/mL).
As for `NC(=O)c1c(NC(=O)c2cccc([N+](=O)[O-])c2)sc2c1CCCCCC2`, the inhibition at 72 h, 50 µM in series [2] turned out to be 36.1%. Moreover, the MIC in series [3] was 16.7 µM; in series [1] it was 16.7 µM (≈ 6.24 µg/mL).
Regarding `Cc1ccc(C(=O)Nc2sc3c(c2C(N)=O)CCCCCC3)cc1`, the inhibition at 72 h, 50 µM in series [2] came out at 20.5%. The MIC came out at 2.27 µM in series [3] and 4.54 µM (≈ 1.55 µg/mL) in series [1].
For `NC(=O)c1c(NC(=O)c2ccc(Oc3ccccc3)cc2)sc2c1CCCCCC2`, in series [4], the selectivity ratio was > 10. Besides, the inhibition at 72 h, 50 µM in series [2] was found to be 22.2%. For the same compound, the values for the MIC in series [3] and in series [1] were 1.23 µM and 3.7 µM (≈ 1.56 µg/mL), respectively.
On to `NC(=O)c1c(NC(=O)c2cccc3ccccc23)sc2c1CCCCCC2`, for which, in series [2], the inhibition at 72 h, 50 µM was found to be 28.3%. For the same compound, the MIC in series [3] turned out to be 3.29 µM; in series [1], 13.2 µM (≈ 4.99 µg/mL).
Consider `NC(=O)c1c(NC(=O)C2CC2)sc2c1CCCCCC2`, for which the inhibition at 72 h, 50 µM in series [2] came out at 16.9%. Besides, the MIC in series [3] is 8.53 µM; in series [1], 17.1 µM (≈ 4.99 µg/mL).
For `NC(=O)c1c(NC(=O)C2CCCC2)sc2c1CCCCCC2`, in series [2], the inhibition at 72 h, 50 µM came to 18.3%. For the same compound, the MIC in series [3] was found to be 9.73 µM; in series [1], 9.73 µM (≈ 3.12 µg/mL).
Consider `NC(=O)c1c(NC(=O)C2CCCCC2)sc2c1CCCCCC2`, for which the inhibition at 72 h, 50 µM in series [2] is 16.6%. For the same compound, the MIC was 3.11 µM in series [3] and 9.33 µM (≈ 3.12 µg/mL) in series [1].
Consider `CC(=O)N1CCc2c(sc(NC(=O)c3ccccc3)c2C(N)=O)C1`, for which it took 72.7 µM (≈ 24.9 µg/mL) to inhibit growth in series [1] (MIC).
In series [1], `COc1ccccc1C(=O)Nc1sc2c(c1C(N)=O)CCN(C(C)=O)C2` returned a minimal inhibitory concentration (MIC) of 66.8 µM (≈ 25 µg/mL).
Compound `CC(=O)N1CCc2c(sc(NC(=O)c3cccc([N+](=O)[O-])c3)c2C(N)=O)C1` gave an MIC in series [1] of 64.3 µM (≈ 25 µg/mL).
Still for that read-out and setting: the result for `CC(=O)N1CCc2c(sc(NC(=O)c3ccc(C)cc3)c2C(N)=O)C1` reads 69.8 µM (≈ 24.9 µg/mL); that for `CC(=O)N1CCc2c(sc(NC(=O)c3ccc(Oc4ccccc4)cc3)c2C(N)=O)C1`, 57.3 µM (≈ 25 µg/mL).
In series [1], `CC(=O)N1CCc2c(sc(NC(=O)c3cccc4ccccc34)c2C(N)=O)C1` registered an MIC of 63.5 µM (≈ 25 µg/mL).
Take `CC(=O)N1CCc2c(sc(NC(=O)C3CC3)c2C(N)=O)C1`: it took 81.2 µM (≈ 24.9 µg/mL) to inhibit growth in series [1] (MIC).
Still for that read-out and setting: the result for `CC(=O)N1CCc2c(sc(NC(=O)C3CCCC3)c2C(N)=O)C1` reads 74.4 µM (≈ 25 µg/mL); that for `CC(=O)Nc1sc2c(c1C(N)=O)CCN(C)C2`, 39.4 µM (≈ 9.99 µg/mL).
The same measure, in the same setting: next, `CN1CCc2c(sc(NC(=O)c3ccccc3)c2C(N)=O)C1`: 37.9 µM (≈ 11.9 µg/mL).
On the same count and under the same terms, the result for `COc1ccccc1C(=O)Nc1sc2c(c1C(N)=O)CCN(C)C2` reads 36.1 µM (≈ 12.5 µg/mL); that for `CN1CCc2c(sc(NC(=O)c3cccc([N+](=O)[O-])c3)c2C(N)=O)C1`, 34.6 µM (≈ 12.5 µg/mL); that for `Cc1ccc(C(=O)Nc2sc3c(c2C(N)=O)CCN(C)C3)cc1`, 37.9 µM (≈ 12.5 µg/mL).
The compound `CN1CCc2c(sc(NC(=O)c3ccc(Oc4ccccc4)cc3)c2C(N)=O)C1` returned an MIC in series [1] of 30.6 µM (≈ 12.5 µg/mL).
On to `CN1CCc2c(sc(NC(=O)c3cccc4ccccc34)c2C(N)=O)C1`, for which the inhibition at 72 h, 50 µM in series [2] was found to be 28.4%. Moreover, the MIC in series [3] worked out at 8.53 µM; in series [1], 17.1 µM (≈ 6.24 µg/mL).
On to `CN1CCc2c(sc(NC(=O)C3CC3)c2C(N)=O)C1`, for which the inhibition at 72 h, 50 µM in series [2] was found to be 22.2%. The MIC in series [3] stood at 2.78 µM; in series [1] it was 5.57 µM (≈ 1.56 µg/mL).
Take `CN1CCc2c(sc(NC(=O)C3CCCC3)c2C(N)=O)C1`: in series [2], the inhibition at 72 h, 50 µM was found to be 18.2%. The values for the MIC in series [3] and in series [1] were 5.06 µM and 5.06 µM (≈ 1.56 µg/mL), respectively.
Regarding `CC(=O)Nc1sc2c(c1C(N)=O)CCN(C(C)=O)C2`, the MIC in series [1] came out at 88.6 µM (≈ 24.9 µg/mL).
As to `O=C(O)c1cn(C2CC2)c2cc(N3CCNCC3)c(F)cc2c1=O` [CIPROFLOXACIN], the MIC is 9.41 µM in series [3] and 9.41 µM (≈ 3.12 µg/mL) in series [1].
Take `CC[C@@H](CO)NCCN[C@@H](CC)CO` [ETHAMBUTOL]: the MIC in series [3] was found to be 3.82 µM; in series [1], 7.64 µM (≈ 1.56 µg/mL).
Regarding `NNC(=O)c1ccncc1` [ISONIAZID], the MIC in series [3] was 0.72 µM; in series [1], 0.72 µM (≈ 0.0987 µg/mL).

The values above are taken from ChEMBL document CHEMBL3124864, “Development of antimycobacterial tetrahydrothieno[2,3-c]pyridine-3-carboxamides and hexahydrocycloocta[b]thiophene-3-carboxamides: Molecular modification from known antimycobacterial lead” (Eur J Med Chem, 2014).
